Screening data deposited in PubChem BioAssay by several laboratories.
H9c2 protect: cardioprotection against H2O2-induced cell death, primary screen, uHTS, H9c2 cells, ATPLite luminescence | H9c2 cardiomyocytes, H2O2 injury protection, 2 h | protection from H2O2 cell death, % at 20 µM | hit rate 0.63% among 360,000;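 active = compounds giving at least 50% protection of heart cells from peroxide-induced death in the single-dose screen, raw or plate-pattern-corrected value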
UPR CHOP act: activators of apoptotic CHOP UPR arm, primary screen, cell-based, CHO-CHOP luciferase reporter, luminescence, uHTS | UPR activation; percent of tunicamycin response over DMSO baseline | activation, % at 10 µM | hit rate 0.34% among 330,000 | AID 449763, 2010;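 active = at 10 µM dose, activation of 40% or more, normalized to positive control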
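Assay system: CHO-CHOP cells, stable luciferase reporter of PERK-eIF2a-CHOP signalling / Buffer or medium: F12 plus 10% serum / Compound dosing: one dose, 10 µM in 0.5% DMSO / Times: 6 h compound treatment, 37 °C / Technique: luciferase luminescence / Read-out: % reporter activation, DMSO baseline versus tunicamycin full activation / Benchmarks: tunicamycin and DMSO controls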
iPSC survival up: enhancers of single-cell hiPSC survival, primary screen, ATPlite luminescence. 100% = ROCK inhibitor wells, 0% = DMSO. survival enhancement, % at 20 µM. hit rate 0.044% among 360,000; in the data active = survival enhancement above about 18%;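 note: cells exposed to compounds for 16 hours before the ATP read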
XBP1 UPR activ: activators of adaptive XBP1 UPR arm, primary screen, cell-based, CHO-XBP1 luciferase reporter, luminescence, uHTS. hit rate 0.33% among 330,000. AID 463104, 2010. activation, % at 20 µM. IRE1-XBP1 UPR activation; percent of tunicamycin response, DMSO as zero;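 active = versus positive control, 20 µM dose yields 30% or more activation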
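Test system: CHO-XBP1 luciferase reporter cells | Buffer or medium: Serum-containing F12 medium, 10% FBS | Schedule: 6 h compound exposure at 37 °C, 5% CO2 | Detection: Steady-Glo luciferase glow luminescence, 10 min after reagent addition | Read-out basis: Activation, % of tunicamycin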
CHOP inhibitor: inhibitors of CHOP promoter induction, primary screen, cell-based, unfolded protein response, luciferase reporter; CHO-K1 CHOP-promoter luciferase, tunicamycin-induced, 15-18 h; inhibition, % at 10 µM; hit rate 3.8% among 220,000; AID 2732, 2010;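 active = compounds that reduced the stress-induced luciferase reporter signal by more than about 70% of percent inhibition, limit read from the data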
A number is an active result; n = inactive; x = not tested or not shown. This excerpt belongs to a sample that is enriched for hits.

SMILES	H9c2 protect	UPR CHOP act	iPSC survival up	XBP1 UPR activ	CHOP inhibitor
COc1ccc(C(=O)N2CCC(C)(C(=O)O)C2)c(OC)c1 (stereo not given)	n	x	n	x	x
COc1ccc(NC2CCCN(C(=O)c3ccc4[nH]c(C)c(C)c4c3)C2)cc1OC (stereo not given)	n	n	n	n	x
O=Cc1[nH]c2ccccc2c1N(C(=O)CCl)c1ccccc1	n	x	n	x	87
Cn1c(=O)cc(SCC(=O)NCCC2=CCCCC2)c2cc(Cl)ccc21	n	n	n	n	93.1
O=C(/C=C/c1ccc([N+](=O)[O-])cc1)c1ccccc(=O)c1O	n	x	n	x	x
CC(=O)Nc1nn(C)c2nc3cc(C)ccc3cc12	n	n	n	n	n
CC(C)OC(=O)CSc1nc(Cc2ccccc2)nc2ccccc12	n	n	n	n	75.5
CC(=O)Nc1ccc2c(c1)[nH]c(=O)c1ccccc12	75.0	x	n	x	x
CC1Cc2ccccc2N1CC(=O)NC(c1ccccc1)c1ccccc1 (stereo not given)	n	n	n	n	87
COc1ccc([N+](=O)[O-])cc1NC(=O)C(C)N(C)Cc1ccc(Br)cc1 (stereo not given)	n	n	n	n	70
COc1ccc(C(=Cc2cc(OC)c(OC)cc2[N+](=O)[O-])C(=O)O)cc1	n	x	n	x	x
COc1ccccc1/C=C1\SC(=S)N(CC(=O)Nc2nnc(C)s2)C1=O	x	n	x	n	72
Cc1ccc(NC(=O)c2cc(C)n(-c3cccc(C)c3)c2C)cc1	n	n	n	n	n
CC(=NCCc1c(C)[nH]c2ccc(C)cc12)C1=C(O)CC(c2ccccc2)CC1=O (stereo not given)	n	n	n	n	n
Cc1nn(-c2ccccc2)c(C)c1/C=N/n1c(-c2ccncc2)n[nH]c1=S	n	n	n	n	n
CCOc1ccc(NS(=O)(=O)c2ccc(NS(=O)(=O)c3ccc(SC)cc3)cc2)cc1	n	n	n	n	94.9
CCCNC(=O)C1(C)CCCN(C/C=C/c2ccccc2)C1 (stereo not given)	n	x	n	x	x
Cc1ccc(CCc2nnc(SCC(=O)Nc3cccc(Cl)c3)n2-c2ccccc2)o1	n	n	n	n	84.9
CCOC(=O)c1cc2c(=O)n3ccccc3nc2n(Cc2ccco2)c1=NC(=O)c1ccccc1OC	n	n	n	n	72
CCn1c(=O)c([N+](=O)[O-])c(Cl)c2ccccc21	n	n	n	n	108
Cc1ccc(-n2cc(C(=O)c3cc(Cl)ccc3O)cc(C#N)c2=O)cc1	n	n	n	n	n
CC(=O)NCCNc1nc2cc(-c3ccc(Cl)cc3C)sc2c(=O)n1C	n	x	n	x	x
CCC(=O)N1CCN(c2nc(-c3ccccc3)c3c(c2C#N)CCCC3)CC1	n	n	n	n	73
CC1CCC(NC(=O)c2ccc(/C=C3\Oc4ccccc4N(C)C3=O)cc2)CC1 (stereo not given)	x	x	x	x	91
Cc1ccc(N(CC(=O)Nc2c(C)n(C)n(-c3ccccc3)c2=O)S(C)(=O)=O)c(C)c1	n	n	n	n	n
SMILES	H9c2 protect	UPR CHOP act	iPSC survival up	XBP1 UPR activ	CHOP inhibitor
O=C1c2ccccc2C(=Nc2ccccc2)C1c1cccc(Br)c1 (stereo not given)	n	n	n	n	72
Cc1ccc(C)c(/C=C/C(=O)c2ccccc(=O)c2O)c1	n	x	n	x	93.1
COC(=O)CSc1nc(NC(C)(C)C)nc(N(C)C)n1	n	n	n	n	n
O=C(Nc1ccc(N2CCOCC2)cc1)Nc1ccc(Cl)c(Cl)c1	n	n	n	n	79
CC(C)CN1C(=O)C(=O)N(CC(=O)NCCCc2ccccc2)C1=O	n	x	n	x	x
CCC(Sc1nc2ccc(C)cc2[nH]1)C(=O)O (stereo not given)	n	n	n	n	n
CCOc1ccc(OCCSc2nc3ccccc3o2)cc1	n	n	n	n	76.9
CC1CCCCN1C(=O)c1cc2nc(-c3ccccc3)cc(-c3ccccc3)n2n1 (stereo not given)	n	n	n	n	81.8
O=C(NCc1ccc2[nH]c3c(c2c1)CCCC3)c1ccc(S(=O)(=O)N2CCOCC2)cc1	n	n	n	n	n
O=C(Cc1ccc(Cl)cc1Cl)Nc1ccc(OC(F)F)c(Cl)c1	n	n	n	n	95.4
C=CCc1cccc(C=Nc2cc(Br)ccc2O)c1O	n	n	n	n	98
O=C(O)CCC(=O)N1CC=C(c2ccccc2)CC1	n	n	n	n	n
COc1cc2c(cc1NC(=O)c1ccc(C(C)(C)C)cc1)CCCC2	n	n	n	n	n
O=C(CCN=C1NS(=O)(=O)c2ccccc21)OCc1nnc(-c2ccc([N+](=O)[O-])cc2)o1	n	n	n	n	x
O=C(NCC(c1ccc(F)cc1)N1CCOCC1)c1nn(-c2ccccc2)c(=O)c2ccccc12 (stereo not given)	n	n	n	n	x
COc1ccccc1C(CNC(=O)CNC(=O)c1cccc(Cl)c1)N1CCCC1 (stereo not given)	n	x	n	x	x
CC(C)Cn1c(SCc2nc3ccccc3c(=O)[nH]2)nc2ccccc2c1=O	n	n	n	n	82.4
O=c1oc2cc(Br)ccc2n1CSC1=NCCS1	n	n	n	n	71
COc1ccc(-c2ccc(C(=O)Nc3cc(OC)c(OC)c(OC)c3)c3occc23)c(C)c1	n	x	n	x	x
CC1=C(C#N)c2nc(N)c(C#N)c(C)c2/C1=C\c1ccc(C)cc1	x	n	x	n	98.5
CC1(C(=O)NS(=O)(=O)c2ccccc2C(F)(F)F)CCN1C(=O)CCc1cccs1 (stereo not given)	n	x	n	x	x
CNC(=O)OCc1nc(SSC(C)(C)C)n(C)c1COC(=O)NC	n	x	n	x	x
Cc1ccccc1Cn1c(C)c(C(=O)N(C)Cc2ccc(F)cc2)sc1=O	n	x	n	x	x
COc1ccccc1/C=C/C(=O)NCC(=O)N/N=C/c1cc(Br)ccc1OC	98	n	n	n	n
CS/C(=N/S(=O)(=O)c1ccc(C)cc1)c1ccccc1	n	n	n	n	n
SMILES	H9c2 protect	UPR CHOP act	iPSC survival up	XBP1 UPR activ	CHOP inhibitor
O=C(Oc1cccc2c(=O)[nH]ccc12)c1ccccc1	80	n	n	n	n
Cc1cc(C)nc(-n2nc(C)c(Br)c2Nc2ccc(Br)cc2)n1	n	n	n	n	77.0
O=c1cc(-c2ccccc2)[nH]n1-c1ccccc1	n	x	n	x	x
O=C(CNc1ccc2ccccc2c1)N/N=C/c1ccc([N+](=O)[O-])o1	n	n	n	n	99
C[C@H]1CN([C@@H](C)CO)C(=O)CCCn2nncc2CO[C@@H]1CN(C)S(=O)(=O)c1cccc(F)c1	n	x	n	x	x
CCc1nc(N2CCCCC2C)c2oc3ccccc3c2n1 (stereo not given)	n	n	n	n	n
CC(C)(C)NC(=O)C1c2ccccc2OCC(=O)N1Cc1ccccn1 (stereo not given)	x	x	n	x	x
